From ChEMBL document CHEMBL3856214, “Lanostane Triterpenes Isolated from Antrodia heteromorpha and Their Inhibitory Effects on RANKL-Induced Osteoclastogenesis” (J Nat Prod, 2016) come the findings set out here.

Molecules are shown by their SMILES.

By IC50 is commonly meant the midpoint of a concentration-inhibition curve.

For data set [1], the system named is BMDM. The experiment in a line: Inhibition of RANKL-induced C57BL/6 mouse BMDM differentiation into osteoclasts after 4 days in presence of M-CSF by TRAP staining-based light microscopy. It counts as functional. In outline:
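BMMs (6–8-week-old female C57BL/6 mouse femur/tibia marrow, 3 days with M-CSF 50 ng/mL) seeded at 4 × 10^4/well. Cultured 4 days with M-CSF (50 ng/mL), RANKL (100 ng/mL) and vehicle or compound. Fixed in 10% formalin for 5 min, then TRAP-stained by kit to show TRAP-positive multinucleated osteoclasts.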

Data set [2] relates to BMDM. The experiment in a line: (§1) Inhibition of RANKL-induced C57BL/6 mouse BMDM differentiation into osteoclasts after 4 days in presence of M-CSF by TRAP assay. It counts as functional. An outline of the steps:
(§2)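 Bone marrow cells from femurs and tibiae of 6–8-week-old female C57BL/6 mice; after red-cell lysis, 3 days in α-MEM/10% FBS with penicillin-streptomycin and M-CSF (50 ng/mL); adherent cells kept as BMMs. BMMs (4 × 10^4/well) given M-CSF (50 ng/mL) plus RANKL (100 ng/mL) with vehicle or compound, 4 days. TRAP activity of culture supernatant with chromogenic substrate, OD 540 nm.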

Data set [3] is described as follows: as §1. The data set is classed as functional. The settings on record: C57BL/6, BMDM, 96 h. An outline of the steps: as §2
The next data set is filed under the species Mus musculus. Description: Cytotoxicity against C57BL/6 mouse BMDM assessed as decrease in cell viability at IC50 after 4 days in presence of RANKL/M-CSF by XTT assay. It counts as toxicity. The settings on record: 96 h.

For `C=C(CC[C@@H](C(=O)O)[C@H]1[C@H](O)C[C@@]2(C)C3=CC[C@H]4C(C)(C)C(=O)CC[C@]4(C)C3=CC[C@]12C)C(C)C` [POLYPORENIC ACID B], the inhibition entry in the data set with BMDM [1] and in the data set with BMDM [2] was “Dose-dependent effect” in each case. Also, the 50% inhibitory concentration (IC50) in data set [3] was determined as 4.9 µM. Besides, the Activity result in the data set filed under Mus musculus is “Non-Toxic”.

On to `CC1=C(C)[C@@]2(C[C@](C)(O)[C@H]3C[C@H](O)[C@@]4(C)C5=CC[C@H]6C(C)(C)[C@@H](O)C(=O)C[C@]6(C)C5=C[C@@H](O2)[C@]34C)OC1=O`, for which the inhibition result in the data set on BMDM [1] and in the data set with BMDM [2] was “Dose-dependent effect” throughout. The IC50 in data set [3] turned out to be 4.5 µM. Also, the Activity entry in the data set filed under Mus musculus is listed as “Non-Toxic”.

In the case of `CC1=C(C)[C@@]2(C[C@](C)(O)[C@H]3C[C@H](O)[C@@]4(C)C5=CC[C@H]6C(C)(C)C(=O)[C@H](O)C[C@]6(C)C5=C[C@@H](O2)[C@]34C)OC1=O`, the inhibition result with BMDM [1] and in the data set with BMDM [2] was “Dose-dependent effect” each time. For the same compound, the IC50 in data set [3] is 7.4 µM. In the data set listed under Mus musculus, the Activity entry is “Non-Toxic”.
